Results gathered from unrelated publications.
Protocols differ between the studies behind these lines.
Action: inhibitor
CDK5: Cyclin-dependent kinase 5 (CDK5, Homo sapiens, UniProt Q00535)
CDK5 with p25: Cyclin-dependent kinase 5, with p25 (CDK5, Homo sapiens, UniProt Q00535)

SMILES	target	observed	technique	cells	concentration	inhibition [%]
CCN1CCN(Cc2ccc(NC(=O)c3ccc(C)c(Oc4ccnc5[nH]ccc45)c3)cc2C(F)(F)F)CC1	CDK5	target engagement in cells	chemoproteomics	Huh-7	10 µM	-42.6
COc1cc(-c2cc(-c3ccc(N4CCNCC4)cc3)cnc2C)cc(OC)c1OC	CDK5	enzyme activity			0.1 µM	2
CN(C)C1CCN(CC#Cc2nn(C3CCCC3)c3nc(NCc4ccccc4)ncc23)C1 (centres unmarked)	CDK5 with p25	enzyme activity	FRET		1 µM	3
COc1cc2ncnc(Nc3ccc(Oc4ccccc4)cc3C)c2cc1OC	CDK5 with p25	enzyme activity			1 µM	7
CC[C@H](C)[C@H](NC(=O)[C@H](CCC(N)=O)NC(=O)[C@H](CC(C)C)NC(=O)[C@H](CCSC)NC(=O)[C@H](CCCCN)NC(=O)[C@H](CO)NC(=O)[C@H](CO)NC(=O)[C@H](CCSC)NC(=O)[C@H](CC(C)C)NC(=O)[C@H](CC(N)=O)NC(=O)[C@@H](NC(=O)[C@@H](NC(=O)[C@H](CO)NC(=O)[C@H](CC(C)C)NC(=O)[C@H](CS)NC(=O)[C@H](CCCNC(=N)N)NC(=O)[C@H](CC(=O)O)NC(=O)[C@H](Cc1c[nH]c2ccccc12)NC(=O)[C@H](Cc1ccccc1)NC(=O)[C@H](C)NC(=O)[C@H](CCC(=O)O)NC(=O)[C@@H](N)CCCCN)C(C)C)[C@@H](C)CC)C(=O)N[C@@H](CC(N)=O)C(=O)N[C@@H](C)C(=O)O	CDK5 with p25	enzyme activity	radiometric		10 µM	13
COc1cc2ncnc(Nc3ccc(Oc4ccccc4)c(C)c3C)c2cc1OC	CDK5 with p25	enzyme activity			1 µM	3
CCOc1cc(-c2nncn2C)ccc1Nc1ncc2cc(C)nc(NCC(C)(C)C)c2n1	CDK5 with p25	enzyme activity	FRET		1 µM	49
CNCc1ccc(-c2cc(-c3nc(-c4ccc(S(=O)(=O)C(C)C)cc4)cnc3N)on2)cc1	Cyclin-dependent kinase 5, with p35 (CDK5, Homo sapiens, UniProt Q00535)	enzyme activity			2 µM	16
